The results in this text go back to ChEMBL document CHEMBL4706674 (Bioorg Med Chem Lett, 2021).

SMILES strings stand for the structures.

Series [1] concerns Human immunodeficiency virus 1. Nature of the series: Antiviral activity against wild type HIV-1 NL4-3 harbouring Gag AV370/T371A mutant infected in MT-2 cells assessed as inhibition of viral replication in presence of 10% of fetal bovine serum by luciferase reporter gene based multicycle replication assay. In kind it is functional, organism-based. The conditions noted are these: Human immunodeficiency virus 1, NL4-3, MT2. For orientation: A reporter such as luciferase makes a cellular process visible.

Series [2] can be described thus: Metabolic stability in human liver microsomes assessed as half life. In kind it is ADME, Microsome. The conditions noted are these: time 2 min. On the technique in general: Microsomes from liver hold many membrane-bound enzymes, among them those of drug oxidation.
Series [3] has as its system Human immunodeficiency virus 1. Nature of the series: Antiviral activity against wild type HIV-1 NL4-3 infected in MT-2 cells assessed as inhibition of viral replication in presence of 40% human serum and 27 mg/ml human serum albumin by luciferase reporter gene based multicycle replication assay. In kind it is functional, organism-based. To be noted: Human immunodeficiency virus 1, NL4-3, MT2.

Series [4] can be described thus: AUC in rat at 5 mg/kg, po. The conditions noted are these: in vivo.
Series [5] can be described thus: AUCtotal in rat at 5 mg/kg, po measured after 24 hrs. Also on record: route oral, dose 5 mg/kg, time 24 hrs. The conditions noted are these: in vivo. In kind it is ADME, organism-based. The procedure, abridged: (§1)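 Rats dosed 5 mg/kg PO and 1 mg/kg IV; each value is the mean of 3 rats unless otherwise noted (some n = 2). Vehicle PEG 300/ethanol/Tween 80 (89:10:1 v/v), or PEG 300/ethanol/0.1 N NaOH/Tween 80 (84.5:10:5:0.5 v/v). F, tmax, Cmax and CL come from a full 24 h PK screen. AUCtotal is derived from the full 24 h run plus a 6 h PK screen.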

In series [6] the test system is Human immunodeficiency virus 1. The experiment in a line: Antiviral activity against wild type HIV-1 NL4-3 harbouring Gag V370A mutant infected in MT-2 cells assessed as inhibition of viral replication in presence of 10% of fetal bovine serum by luciferase reporter gene based multicycle replication assay. In kind it is functional, organism-based. The conditions noted are these: Human immunodeficiency virus 1, NL4-3, MT2.

For series [7], the system named is Human immunodeficiency virus 1. The experiment in a line: Antiviral activity against wild type HIV-1 NL4-3 harbouring Gag AV370 mutant infected in MT-2 cells assessed as inhibition of viral replication in presence of 10% of fetal bovine serum by luciferase reporter gene based multicycle replication assay. In kind it is functional, organism-based. The conditions noted are these: Human immunodeficiency virus 1, NL4-3, MT2. The method in brief: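 Multiple-cycle replication assay in MT-2 cells using NL4-3-derived virus carrying a Renilla luciferase reporter (NLRepRlucP373S) as the growth marker. V370A and ΔV370 viruses are identical to WT except for that single substitution or deletion at position 370.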

The nature of series [8]: Tmax in rat at 5 mg/kg, po measured after 24 hrs. In kind it is ADME, organism-based. To be noted: in vivo. The method in brief:
as §1

Series [9] can be described thus: Cmax in rat at 5 mg/kg, po measured after 24 hrs. In kind it is ADME, organism-based. Also on record: route oral, dose 5 mg/kg, time 24 hrs. The conditions noted are these: in vivo. The method in brief:
as §1

Series [10] deals with Human immunodeficiency virus 1. Nature of the series: Antiviral activity against wild type HIV-1 NL4-3 harbouring Gag […]/V370A mutant infected in MT-2 cells assessed as inhibition of viral replication in presence of 10% of fetal bovine serum by luciferase reporter gene based multicycle replication assay. In kind it is functional, organism-based. To be noted: Human immunodeficiency virus 1, NL4-3, MT2.

Series [11] in a line: Metabolic stability in rat liver microsomes assessed as half life. In kind it is ADME, Microsome. To be noted: time 2 min.
The nature of series [12]: Oral bioavailability in rat measured at 5 mg/kg up to 24 hrs. In kind it is ADME, organism-based. The conditions noted are these: in vivo. The method in brief: as §1
Series [13] is described as follows: Volume of distribution at steady state in rat at 1 mg/kg, iv. In kind it is ADME, organism-based. To be noted: in vivo, read-out: Vdss.
A short description of series [14]: Clearance in rat at 1 mg/kg, iv measured after 24 hrs. In kind it is ADME, organism-based. The conditions noted are these: in vivo. The procedure, abridged: as §1
Series [15] has as its system Human immunodeficiency virus 1. Nature of the series: Antiviral activity against wild type HIV-1 NL4-3 infected in MT-2 cells assessed as inhibition of viral replication in presence of 10% of fetal bovine serum by luciferase reporter gene based multicycle replication assay. In kind it is functional, organism-based. To be noted: Human immunodeficiency virus 1, NL4-3, MT2.

The nature of series [16]: Cytotoxicity against human MT2 cells. In kind it is cell-based.
Series [17] concerns Human immunodeficiency virus 1. Nature of the series: Antiviral activity against wild type HIV-1 NL4-3 harbouring Gag A364V mutant infected in MT-2 cells assessed as inhibition of viral replication in presence of 10% of fetal bovine serum by luciferase reporter gene based multicycle replication assay. In kind it is functional, organism-based. To be noted: Human immunodeficiency virus 1, NL4-3, MT2.

Series [18] in a line: AUC (0 to 24) in rat at 5 mg/kg, po measured after 24 hrs. In kind it is ADME, organism-based. Also on record: route oral, time 24 hrs, dose 5 mg/kg. The conditions noted are these: in vivo. The procedure, abridged: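 Rats dosed orally at 5 mg/kg (IV arm 1 mg/kg). Vehicle was PEG 300/ethanol/Tween 80 (89:10:1 v/v) or PEG 300/ethanol/0.1 N NaOH/Tween 80 (84.5:10:5:0.5 v/v). Values are the mean of 3 rats unless noted (some n = 2), from a full 24 h PK run; AUC_total also drew on a 6 h PK screen.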

Broadly, the EC50 is the concentration at which the effect is half-maximal. As usually defined, the half-life is the time in which the quantity being followed falls by half. What is called AUC is the area under the concentration-time curve, a measure of exposure. A low value points to less exposure. What is called Tmax is the time from dosing to the highest level. In general, Cmax refers to the highest concentration seen after dosing. As to `C=C(C)[C@@H]1CC[C@]2(NCCN3CCS(=O)(=O)CC3)CC[C@]3(C)[C@H](CC[C@@H]4[C@@]5(C)CC=C(c6ccc(C(=O)O)cc6)C(C)(C)[C@@H]5CC[C@]43C)[C@@H]12` [BMS-955176], the EC50 in [1] stood at 0.023 µM; in series [3] it was 0.0115 µM; in series [6] it was 0.0027 µM; in series [7], 0.013 µM; in series [10], 0.148 µM. For the same compound, the half-life in series [2] and in [11] was over 2 h throughout. Also, the AUC in [4] turned out to be 4.1 µM·h; in series [5], 14.2 µM·h. The Tmax in [8] was found to be 6 h. In addition, the Cmax in series [9] was determined as 1.2 µM.

In general, bioavailability refers to the share of a dose that reaches the circulation, judged against a reference dose that is usually intravenous. As usually defined, the clearance is the volume of plasma or blood freed of the substance per unit of time. The CC50 is the concentration at which the toxic effect on the cells reaches its halfway point. Turning to `C=C(C)[C@@H]1CC[C@]2(NCCN3CCS(=O)(=O)CC3)CC[C@]3(C)[C@H](CC[C@@H]4[C@@]5(C)CC=C(C6=CC7(C6)CC(C(=O)O)C7)C(C)(C)[C@@H]5CC[C@]43C)[C@@H]12` (stereo partly drawn), the half-life in [2] is 1.15 h; in series [11] it was over 2 h. The bioavailability in series [12] came to 32%. Further, the Vd in series [13] was 1.4 L/kg. Also, the EC50 in series [3] was found to be 0.007 µM; in [6], 0.0016 µM; in series [7] it was 0.0059 µM; in series [10], 0.049 µM; in series [15], 0.0015 µM; in series [17], 0.98 µM. Also, the clearance in series [14] came to 0.174 L/h/kg. This compound returned an AUC in series [5] of 13.5 µM·h. Further, the Tmax in series [8] came to 6.3 h. This compound also registered a Cmax in [9] of 0.9 µM. This compound yielded a CC50 in series [16] of 11.9 µM.

In the case of `C=C(C)[C@@H]1CC[C@]2(C(=O)O)CC[C@]3(C)[C@H](CC[C@@H]4[C@@]5(C)CC=C(c6ccc(C(=O)O)cc6)C(C)(C)[C@@H]5CC[C@]43C)[C@@H]12`, the half-life in [2] and in [11] was over 2 h in each case. In series [18], the area under the curve (AUC) at 24 h came out at 5.7 µM·h. For the same compound, in [13], the Vd turned out to be 0.1 L/kg. Moreover, the EC50 in series [3] stood at 0.316 µM. The compound also showed a clearance in [14] of 0.06 L/h/kg. In addition, the Tmax in series [8] came out at 4 h.
